# Screening results from PubChem.
# Compounds with a hit are over-represented: about 3.2% of the library has one in this group of screens.
# NR2E3 ag-1 – NR2E3 agonists in two-hybrid cells, primary screen, cell-based, luminescence, CHO-S, Gal4-NCOR/VP16-NR2E3; luciferase; inhibition of corepressor binding, % at 3.98 µM; actives 0.35% (n = 360,000); AID 602229, 2012;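 active = inhibition above the mean of all tested compounds plus 3 SD, cut at about 70% in these data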;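 note: higher means lower luciferase signal from less NR2E3 corepressor binding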
# NR2E3 ag-2 – inhibitors of NR2E3-RetCOR corepressor binding, primary screen, NR2E3 agonist project, biochemical, TR-FRET, GST-NR2E3, biotin-RetCOR | 1536-well | inhibition of corepressor binding, % at 4.78 µM | actives 0.12% (n = 320,000);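 active = percent inhibition above the cutoff of mean plus 3 SD of all tested compounds, set per screening campaign, cut at about 20% in these data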
#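 Assay system: NR2E3–RetCOR corepressor complex. Quantity: 1.35 nM GST-NR2E3. Buffer or medium: pH 7.5 Tris-based buffer. Reagent: biotinylated RetCOR corepressor at 7 nM final. Schedule: 5 h at 4 °C. Detection: TR-FRET, emission read at 617 and 671 nm. Replicates: one well per compound, singlicate testing.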
# DAX1 inh-1 – DAX1 (NR0B1) inhibitors on StAR promoter, primary screen, cell-based, luminescence, SF-1 (NR5A1), full-length DAX-1; HEK293T StAR-luciferase reporter, SF-1/DAX-1 repression relief; inhibition, % at 6.8 µM; actives 1.1% (n = 370,000);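 active = inhibition above the mean over all tested compounds plus 3 SD, cut at about 3.6% in these data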;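 note: higher inhibition means more luminescence from relief of DAX-1 repression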
# SMARCA2 act – SMARCA2 (BRM) function activators, primary screen, cell-based, luminescence, high throughput | MG213 cells, MMTV-luciferase reporter, dexamethasone, overnight | activation, % at 9.1 µM | actives 1% (n = 370,000) | AID 652017, 2013; in the data active = activation above about 7.8%
# DAX1 inh-2 – DAX1 (NR0B1) inhibitors, primary screen, cell-based, HEK293, Gal4-DAX1, luciferase luminescence | Nuclear receptor subfamily 0 group B member 1 (Homo sapiens), P51843 | HEK293 Gal4-DAX1 luciferase reporter | inhibition, % at 6.75 µM | actives 0.99% (n = 340,000);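 active = inhibition above the mean over all tested compounds plus 3 SD, cut at about 4.2% in these data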;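 note: inhibition shows as a rise in luminescence from relieved DAX1 repression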
# Target sequence (P51843 207-470 limits assumed): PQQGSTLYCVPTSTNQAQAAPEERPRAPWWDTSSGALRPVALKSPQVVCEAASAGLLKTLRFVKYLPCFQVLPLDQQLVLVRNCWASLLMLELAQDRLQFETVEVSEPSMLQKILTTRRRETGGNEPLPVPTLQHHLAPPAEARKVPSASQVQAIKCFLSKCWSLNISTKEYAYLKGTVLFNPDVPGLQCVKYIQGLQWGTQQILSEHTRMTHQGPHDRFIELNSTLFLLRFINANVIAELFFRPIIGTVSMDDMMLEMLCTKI
# JMJD2C inh – inhibitors of GASC-1 histone demethylase, primary screen, biochemical, fluorescence, DELFIA europium; actives 0.069% (n = 330,000); Lysine-specific demethylase 4C (Homo sapiens), Q9H3R0; AID 2099, 2009; inhibition, % at 2.35 µM; GST-JMJD2C(1-420) H3K9me3 demethylation;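 active = more than half of a compound's replicate wells show inhibition beyond 50%, single wells judged on their own value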;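 note: signal counts dimethyl H3K9 product captured on neutravidin plate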
# Target sequence (Q9H3R0 1-420 limits assumed): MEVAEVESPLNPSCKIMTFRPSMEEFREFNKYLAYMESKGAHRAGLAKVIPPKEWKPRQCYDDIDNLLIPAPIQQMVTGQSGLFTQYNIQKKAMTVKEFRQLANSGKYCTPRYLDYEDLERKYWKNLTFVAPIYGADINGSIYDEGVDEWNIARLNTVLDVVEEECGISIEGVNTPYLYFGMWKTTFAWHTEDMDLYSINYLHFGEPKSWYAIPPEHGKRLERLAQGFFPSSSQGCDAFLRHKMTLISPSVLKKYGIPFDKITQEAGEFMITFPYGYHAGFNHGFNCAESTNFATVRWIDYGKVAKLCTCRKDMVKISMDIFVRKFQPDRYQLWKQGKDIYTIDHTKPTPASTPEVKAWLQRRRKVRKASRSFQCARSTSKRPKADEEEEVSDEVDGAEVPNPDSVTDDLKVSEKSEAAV
# NR2E3 ag conf – NR2E3 agonist confirmation in cells, cell-based, luminescence, CHO-S two-hybrid. shares compounds with NR2E3 ag-1. CHO-S mammalian two-hybrid NR2E3-NCOR, luciferase luminescence. inhibition, % at 3.98 µM. actives 51% (n = 2,300). AID 624378, 2012;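 active = average inhibition above a cutoff equal to the mean inhibition of all tested compounds plus one SD, cut at about 70% in these data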
# GAL4-VP16 luc – GAL4-VP16 reporter modulators, confirmation, counter-screen for NR2E3 agonist project, cell-based, luminescence, CHO-S, high throughput; shares compounds with NR2E3 ag-1; CHO-S GAL4-VP16 luciferase reporter; inhibition, % at 3.98 µM; actives 29% (n = 2,300);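 active = mean inhibition above a cutoff equal to the average over all tested compounds plus one standard deviation, cut at about 70% in these data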;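 note: luciferase from a UAS reporter driven by GAL4-VP16 transactivation; higher means less reporter light so more repression of VP16 activity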
# Hits are given with their value; i = inactive; nt = no result shown.
SMILES,NR2E3 ag-1,NR2E3 ag-2,DAX1 inh-1,SMARCA2 act,DAX1 inh-2,JMJD2C inh,NR2E3 ag conf,GAL4-VP16 luc
Cc1ccccc1Oc1nc(-c2ccccn2)nc2ccccc12,i,i,i,i,i,i,i,i
COC(=O)c1ccc(/C=C/c2nc3ccccc3c(=O)[nH]2)cc1,i,i,i,i,i,i,nt,nt
CC(=O)c1ccc(N=Nc2ccc(N(C)C)cc2)cc1,i,i,i,i,i,i,nt,nt
Cc1cc(NC(=O)c2ccc(NS(=O)(=O)c3ccccc3F)cc2)no1,nt,nt,i,i,nt,nt,nt,nt
CCN1CCN(c2cc(C)c3cc(NC(=O)c4ccc5c(c4)OCO5)ccc3n2)CC1,i,i,i,i,i,i,nt,nt
Cc1ccc(Nc2c(-c3ccccn3)nc3cccc(C)n23)cc1,96,i,i,i,i,i,97,83
O=C(NCCc1cn2ccccc2n1)c1cc(COc2ccc3ncccc3c2)on1,i,i,i,i,i,i,i,i
CCCc1ccc2oc(C(=O)NCCCN3CCOCC3)c(C)c2c1,i,i,i,i,i,i,nt,nt
COc1ccc(CNS(=O)(=O)c2ccc3c(c2)N(C(C)=O)CC(C)S3)cc1 (stereo not given),i,i,i,i,i,i,i,i
CC(COc1cc(F)cc(C#N)c1)CN1CCC(C(O)(c2ccccc2)c2ccccc2)CC1 (stereo not given),nt,nt,i,i,nt,nt,nt,nt
CCC(C)N(c1nc(C)nc2c1nnn2Cc1ccccc1)C(C)CC (stereo not given),nt,nt,i,i,nt,nt,nt,nt
COc1ccc(NC(=S)c2ccc3ccccc3n2)cc1,i,i,nt,nt,i,i,nt,nt
COC1=C(C)C(=O)C2=C(C1=O)C1C3CC4=C(C(=O)C(OC)=C(C)C4=O)C(CNC(=O)C(C)=O)N3C(C#N)C(C2)N1C (stereo not given),102,nt,i,i,i,nt,100,95
Cc1ccc(C)c(-n2sc3ccc(F)cc3c2=O)c1,i,i,i,i,i,i,i,i
CC(=O)Nc1c(-c2ccc(C(F)(F)F)cc2)nc2ncccn12,nt,nt,i,i,nt,nt,nt,nt
O=C(Nc1ccc(OC(F)(F)F)cc1)N1CCN(c2ccnc3cc(Cl)ccc23)CC1,i,i,i,i,i,i,94,i
Cc1cc(NNC(=O)c2cccc(C(F)(F)F)c2)nc2c1c(C)nn2C,i,i,i,i,i,i,87,i
Cc1nc2cc(C(=O)N3CCN(C(=O)C(C)(C)C)CC3)ccc2n1C1CCCC1,nt,nt,i,i,nt,nt,nt,nt
CSC(=S)N/N=C(\C)c1ccc(Br)cc1,82.1,i,i,i,i,i,i,i
Nc1nc2ccccc2cc1C(=O)NCc1ccc(Cl)cc1Cl,91,nt,nt,nt,nt,nt,97,79
C=CC(=O)N1C/C(=C/c2ccc(F)cc2)C(=O)/C(=C\c2ccc(F)cc2)C1,i,nt,i,i,i,nt,i,i
Cc1ccc(S(=O)(=O)NCCCc2ccc3c(c2)[C@]2(CCC[C@@H](OCc4ccccc4)[C@@H]2NC(=O)CCc2ccccc2)C(=O)N3Cc2ccccc2)cc1,nt,nt,i,i,nt,nt,nt,nt
Cc1ccc2nc(C)c(CN3CCN(c4ccc([N+](=O)[O-])cc4Cl)CC3)n2c1,104,i,i,i,i,i,95,84
CC1CCc2c(sc(NC(=O)COC(=O)C3CCCO3)c2C#N)C1 (stereo not given),i,i,i,i,i,i,nt,nt
COC(=O)[C@]12C[C@H](CC(=O)NCc3cccs3)C(=O)N(Cc3ccc(Cl)cc3Cl)C1=C[C@H](C1CCCC1)O[C@@H]2C,nt,nt,i,i,nt,nt,nt,nt
SMILES,NR2E3 ag-1,NR2E3 ag-2,DAX1 inh-1,SMARCA2 act,DAX1 inh-2,JMJD2C inh,NR2E3 ag conf,GAL4-VP16 luc
O=c1cc(N2CCN(c3ccccc3)CC2)[nH]c(=O)n1C1CCCCC1,i,i,i,i,i,i,92,i
O=C1c2ccccc2C(=O)c2cc(NC(=O)C3CC3)ccc21,i,i,i,i,i,i,nt,nt
O=[N+]([O-])c1ccc(N/N=C\c2cccnc2)nc1,i,i,i,i,i,i,nt,nt
Cc1cccc(NC(=O)/C(=C\c2cccs2)NC(=O)c2ccccc2)c1,i,i,nt,nt,i,i,i,i
Cc1cc(C(=O)CSc2ccc(F)cc2)cc(C)c1OC(=S)N(C)C,i,i,i,i,i,i,i,i
O=C(CCCN1C(=O)/C(=C/c2ccccc2Cl)SC1=S)NNC(=O)c1ccncc1,i,i,i,i,i,i,i,i
Cc1cccc(NS(=O)(=O)c2ccc(-c3cnc(C4CC4)o3)cc2)c1C,83,i,i,i,i,i,77,i
Cc1ccccc1CC(=O)Nc1ccc2c(c1)CCC2,i,i,i,i,i,i,nt,nt
O=C(CCCCC(=O)NCCCc1ccccc1)NCCCc1ccccc1,i,i,i,i,i,i,nt,nt
O=C1CC(c2ccc(O)c(O)c2)Oc2cc(O)cc(O)c21 (stereo not given),i,i,i,i,i,i,nt,nt
CCN(CC)S(=O)(=O)c1cccc(NC(=O)CNc2cccc(S(=O)(=O)N3CCCC3)c2)c1,85,i,i,i,i,i,80,i
O=C(NNC(=O)c1cccc(S(=O)(=O)N2CCc3ccccc32)c1)c1ccccc1,i,nt,i,i,i,i,80,71
O=C(CSc1ncccc1C(=O)O)Nc1ccc2c(c1)OCCO2,i,i,i,i,i,i,i,i
Cc1noc(C(=O)Nc2ccc(C#N)cc2)c1Cl,i,nt,i,i,i,i,nt,nt
COc1ccc(S[C@]2(C(=O)N(C)C)CC(=O)N(C(=O)CCc3ccccc3)[C@@H]2c2ccc(OC)cc2)cc1,nt,nt,i,i,nt,nt,nt,nt
O=C(CSc1nnc(-c2ccccc2)n1-c1ccccc1)Nc1ccccc1-c1ccccc1,nt,nt,i,i,nt,nt,nt,nt
CCOC(=O)[C@@]12CN(C(=O)OC(C)(C)C)CC=C1N(Cc1ccc(OC)cc1)C(=O)[C@H]2CC(=O)N1CCCC1,nt,nt,i,i,nt,nt,nt,nt
Cc1ccc(NC(=S)NCC2CCCO2)cc1 (stereo not given),i,i,i,i,i,i,nt,nt
Cc1ccccc1NC(=O)N(C)[C@H]1C[C@H]2c3[nH]c4c(-c5ccccc5)cccc4c3CCN2C(=O)[C@H]1[C@H](C)O,nt,nt,i,i,nt,nt,nt,nt
COc1ccc(N=C(NN)c2ccc3ccccc3n2)cc1,i,i,i,i,i,i,i,i
